V-ATPase pH: regulators of yeast V-ATPase proton transport; S. cerevisiae, pHLuorin cytosolic pH fluorescence; response, % at 10 µM; 350,000 compounds, 0.37% hits; AID 504577; in the data active means response mostly above about 7.3%, no sharp cut-off; inactive means mostly below about 5.4%; further: actives read high
ADAM17 inh: inhibitors of human ADAM17; recombinant ADAM17, EDANS/DABCYL FRET peptide cleavage; P78536; inhibition, % at 6.95 µM; 370,000 compounds, 0.83% hits; AID 720648;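 active means inhibition above the mean of compounds lying between control limits plus 3 SD, set per campaign, cut at about 8.5% in these data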;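 further: 0% = DMSO-only wells as the low control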
Target sequence (P78536 215-824 limits assumed): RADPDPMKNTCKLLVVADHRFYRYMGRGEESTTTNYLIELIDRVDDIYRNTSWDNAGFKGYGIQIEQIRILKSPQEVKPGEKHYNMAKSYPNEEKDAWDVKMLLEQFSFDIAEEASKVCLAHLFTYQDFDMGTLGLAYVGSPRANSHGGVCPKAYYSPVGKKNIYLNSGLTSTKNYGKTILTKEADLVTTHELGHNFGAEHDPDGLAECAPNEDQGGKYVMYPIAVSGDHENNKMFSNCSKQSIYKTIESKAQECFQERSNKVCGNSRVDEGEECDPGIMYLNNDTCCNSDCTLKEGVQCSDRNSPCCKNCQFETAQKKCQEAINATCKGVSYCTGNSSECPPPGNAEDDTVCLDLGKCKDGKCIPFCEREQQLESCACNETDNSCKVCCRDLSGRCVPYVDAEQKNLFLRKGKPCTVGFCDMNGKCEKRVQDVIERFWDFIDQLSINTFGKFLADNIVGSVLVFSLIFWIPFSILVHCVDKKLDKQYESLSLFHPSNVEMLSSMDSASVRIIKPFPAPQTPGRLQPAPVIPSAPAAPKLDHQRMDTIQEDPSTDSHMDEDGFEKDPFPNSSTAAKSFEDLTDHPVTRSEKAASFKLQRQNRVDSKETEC
MPTP block: inhibitors of mitochondrial permeability transition pore; isolated mouse mitochondria, Ca2+ swelling absorbance, 30 min; inhibition, % at 10 µM; 360,000 compounds, 1.4% hits; AID 602449;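 active means inhibition of 50% or more, scaled per plate between neutral and stimulator controls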;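 further: 0% = DMSO wells given calcium and 100% = 1 mM EGTA wells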
ADAM10 inh: inhibitors of human ADAM10 | inhibition, % at 7 µM | recombinant ADAM10, EDANS/DABCYL FRET peptide cleavage, 3 h | 370,000 compounds, 0.62% hits | O14672;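 active means inhibition above a per-campaign cutoff equal to the mean of compounds falling between control-based bounds plus 3 SD, cut at about 20% in these data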;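 further: 0% = DMSO wells while the 100% control is not disclosed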
aDG glyco act: increases alpha dystroglycan glycosylation; activation, % at 10 µM; 360,000 compounds, 0.22% hits; Pro5-aDG cells, alpha-DG glycosylation AlphaScreen (IIH6); 0% Pro5, 100% B10-LARGE cell signal;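 active means activation of at least 8% versus controls, or a plate z-score of at least 8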;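 further: Pro5 are CHO cells carrying HIG-tagged alpha-DG that lacks glycosylation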
Hep lipid drop: modulators of hepatic lipid droplet formation | AML12 mouse hepatocytes, oleate lipid droplets, BODIPY imaging | inhibition, % at 6.5 µM | 240,000 compounds, 0.4% hits;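 active means lipid droplet intensity inhibited by at least 50%, with more than 500 cells counted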
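Test system: AML12 hepatocytes (mouse); reagent: oleate loading, 100 µM; dosing: one dose, 6.5 µM compound; incubation: overnight exposure; signal: fluorescence imaging, 20x objective, two fields per well; read-out basis: % inhibition of corrected integrated BODIPY droplet signal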
VATPase regulator: regulators of yeast V-ATPase proton transport; 980 compounds, 2% hits; response, % at 10 µM; shares compounds with V-ATPase pH; S. cerevisiae pHLuorin cytosolic pH; in the data active means response above about 24%;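 further: plate controls were vehicle wells for no effect and positive control wells for full effect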
The depositor's hits bear a star; i = inactive; x = not tested or not shown. Shown are actives, neighbours in structure and some others; about 3.1% of the full set was active somewhere.

SMILES	V-ATPase pH	ADAM17 inh	MPTP block	ADAM10 inh	aDG glyco act	Hep lipid drop	VATPase regulator
Cc1ccc(OC(=O)c2cccc(S(=O)(=O)N(C)C)c2)c(-n2nc3ccccc3n2)c1	-2.4	4.5	-1.0	13.8	0.0	15.8	x
C[C@@H](C(=O)N1CCN(Cc2ccc3c(c2)OCO3)CC1)n1nnc2ccccc2c1=O	24.3*	-0.9	-0.7	-7.0	-0.2	-5.9	2.1
CCCCC(=O)N[C@H]1CC[C@@]23CCCN2C(=O)CCC[C@H]3[C@H]1C	x	-2.4	x	1.0	x	x	x
CC1CCC2(CCC(=O)N2CCCOC(=O)Nc2cccc(C(F)(F)F)c2)CC1 (stereo unspecified)	x	-2.9	x	-1.9	x	x	x
CSc1ccc(CCNC(=O)CN2C(=O)c3cccnc3Oc3ccc(C)cc32)cc1	-3.1	2.7	-0.4	3.6	-0.2	-19.8	x
Nc1ccc(C(=O)OCc2csc(-c3ccccc3)n2)cc1[N+](=O)[O-]	10.0*	1.9	1.5	4.5	0.1	-6.1	-6.6
CCOC(=O)N=Nc1c(O)n(Cc2ccccc2)c2ccccc12	2.3	0.4	4.8	0.5	0.4	0.0	-2.5
C=CCn1cc(C(C)=O)c(=O)[nH]c1=O	6.4*	-2.8	-1.7	-1.3	0.1	-3.8	-1.9
O=S(=O)(Nc1ccc(C(O)(C(F)(F)F)C(F)(F)F)cc1)c1cccs1	x	1.5	x	8.9	x	x	x
COc1ccc(-c2cccc(-c3cc(=O)oc4cc(OC)c(OC)c(OC)c34)c2)cc1	8.2*	-4.8	0.0	-13.6	0.0	x	-34.6
C[C@H]1COc2c3ccccc3nn21	x	-0.5	x	-0.2	x	x	x
CC1(C)C=C2C(N(Cc3ccc4c(c3)OCO4)C(=N)N2C(=O)OCc2ccccc2)n2c(=O)n(-c3ccccc3)c(=O)n21 (stereo unspecified)	x	-4.2	x	-7.2	x	x	x
Cc1noc(C)c1C(=O)OCC(=O)Nc1ncc(Cl)c(C)c1Cl	10.9*	-2.5	-1.1	-4.4	0.0	x	0.8
CC1CCCCC1NC(=O)C(Cc1ccccc1)NS(=O)(=O)c1cccs1 (stereo unspecified)	2.5	-1.6	0.8	-1.2	-0.1	-3.5	x
CC1(C)N=C(N)N=C(N)N1c1ccccc1	-0.3	1.4	0.1	7.4	-0.3	-21.5	x
O=C(NC(=S)NC1CCSC1=O)c1cccs1 (stereo unspecified)	8.3*	5.1	-1.0	-1.9	0.1	13.2	3.0
CCCC[C@@H](CCCc1ccc(F)cc1)CCC(=O)N(c1ccccc1)c1ccccc1	x	-1.1	x	-3.3	x	x	x
C=CCN1C(=O)[C@@H](CC(=O)N2CCC(c3ccccc3)CC2)[C@]2(C(=O)OC)CCCCC=C12	x	0.9	x	1.1	x	x	x
CC1CN(C(=O)Nc2cccc(C(F)(F)F)c2)CC(C)O1 (stereo unspecified)	-0.1	-1.4	6.3	3.0	0.3	20.8	x
Cc1ccc(S(=O)(=O)N(C(=O)c2ccncc2)c2ccc(OC(=O)c3ccncc3)c3ccccc23)c(C)c1	-4.3	x	-3.4	x	0.7	-2.4	x
COc1ccccc1CN1CC(C(=O)NCCCc2ccc(F)cc2)CCC1=O (stereo unspecified)	12.6*	-3.5	0.6	-4.1	-0.4	6.3	0.1
Cn1c(SCC(=O)NC2(C#N)CCCCC2)nnc1-c1cccnc1	9.3*	-0.9	0.5	-0.5	-0.1	4.6	0.7
CCOC(=O)C1CCN(C(=O)C(C)(C)NC(=O)Nc2ccc(N(C)C)cc2)CC1	x	-3.5	x	-7.9	x	x	x
O=C(NCc1ccco1)Nc1ccc(Br)cc1	11.4*	3.9	0.1	12.7	0.1	x	0.1
O=[N+]([O-])c1cccnc1N1CCCCC1	-1.3	-3.8	-2.6	-5.9	0.0	x	x
SMILES	V-ATPase pH	ADAM17 inh	MPTP block	ADAM10 inh	aDG glyco act	Hep lipid drop	VATPase regulator
CC(=O)Nc1ccc(NC(=O)c2ccc(C)c(S(=O)(=O)Nc3cccc(C)c3)c2)cc1	10.4*	-0.4	0.2	3.4	0.2	15.3	0.1
C/C(CC(=O)Nc1ccccn1)=N\NC(=O)c1cnccn1	15.8*	-54.6	2.9	-144.9	-0.1	15.3	3.9
O=C1c2ccccc2-c2onc3ccc(NCc4ccco4)c1c23	1.5	x	6.4	x	3.2	x	x
CCNC(=S)Nc1ccc(Cl)cc1	0.6	0.4	2.2	6.7	0.1	18.6	x
O=C(Nc1ccccc1C(=O)Nc1ccncc1)c1cccc([N+](=O)[O-])c1	12.6*	-3.5	-0.7	-1.5	-0.1	-23.1	0.0
COc1ccc(C)cc1S(=O)(=O)NCC(c1ccc2c(c1)OCO2)N1CCOCC1 (stereo unspecified)	10.7*	-1.0	2.4	-0.3	-0.1	x	-3.5
CCOC(=O)c1[nH]c(=O)c2ccccc2c1O	-5.9	-34.3	-0.7	-118.8	-0.1	11.7	2.1
COc1ccc(OC)c(N(CC(=O)NCCSC2CCCCC2)S(=O)(=O)c2ccccc2)c1	-1.5	-1.3	0.6	-17.1	0.1	8.9	x
CCOC(=O)Cn1c(-c2ccc(Cl)nc2)nc2ccccc21	0.3	-9.3	-0.6	-17.1	0.1	x	1.1
Cn1nc(C(=O)N2CCN(c3ccc(Cl)cc3)CC2)c2c1-c1ccccc1S(=O)(=O)C2	8.6*	1.4	-1.3	4.5	-0.1	-28.8	-6.2
COc1ccc(C(=O)NCCn2cc(SCC(=O)NCC3CCCO3)c3ccccc32)cc1OC (stereo unspecified)	8.1*	2.4	-0.1	1.2	0.2	-4.9	-3.1
CC(C)C[C@@H]1COc2cc(Br)ccc2S(=O)(=O)N1Cc1cn(CC2CCCCC2)nn1	x	-7.1	x	-10.4	x	x	x
CCN(CC)C(=O)c1cc2cc([N+](=O)[O-])ccc2s1	18.8*	-4.8	2.9	-7.0	0.2	x	2.8
Cc1onc(-c2ccccc2)c1C(=O)NC1CCCCC1C (stereo unspecified)	9.2*	3.2	1.0	0.6	-0.3	x	-4.1
O=C(CSc1nc2ccccc2c(=O)n1NC(=O)Cc1ccccc1)NCc1ccccc1	14.6*	-0.1	-0.7	-1.4	0.0	x	1.6
CCOC(=O)c1c(C)nc2ccccc2c1C	-2.6	-0.7	-0.5	4.7	-0.1	12.5	1.3
Cc1ccccc1N1CCN(C2=NC(=O)/C(=C/c3cn[nH]c3-c3ccccc3)S2)CC1	8.3*	-1.9	1.4	-7.3	0.4	-0.9	-3.5
COc1ccc(C(=O)OCCCN(C)C2CN(Cc3cn(Cc4ccc([N+](=O)[O-])cc4)nn3)S(=O)(=O)C2)cc1OC (stereo unspecified)	x	-11.3	x	-8.9	x	x	x
C[C@H]1[C@@H](NC(=O)C2CCC2)CC[C@@]23CCCN2C(=O)CCC[C@@H]13	x	-3.8	x	-0.1	x	x	x
CCCN(C(=O)COC(=O)CCC(=O)c1ccccc1)c1c(N)n(Cc2ccccc2)c(=O)[nH]c1=O	9.1*	1.7	-0.2	-4.9	-0.3	x	-0.9
O=C(NCC(c1ccc(F)cc1)N1CCOCC1)c1ccco1 (stereo unspecified)	-4.1	-3.7	0.2	-10.3	-0.3	x	x
CCS(=O)c1scc(-c2ccc(Cl)cc2)c1C#N (stereo unspecified)	9.0*	-3.3	0.4	-1.9	0.1	9.5	-0.3
CCCCCCCCNC(=O)c1cccnc1SCC(=O)Nc1ccccc1OC	15.7*	-0.8	20.5	-4.0	0.1	-24.2	-8.5
COc1cccc(/C(N)=N/OC(=O)Cc2ccccc2[N+](=O)[O-])c1	13.8*	0.5	0.0	2.9	-0.1	2.9	-0.2
Oc1cccc(-c2nc3c4c(ncn3n2)-c2ccccc2CC42CCCC2)c1	-0.4	-3.9	10.8	-0.4	0.0	x	x

Screens from PubChem.
